Source: publication PMC3835248 (Journal of the American Heart Association: Cardiovascular …, 2013)
Entries after “also recorded” stand apart in the source; their conditions may differ. Values belong to the molecule of their own block, whether it stands above or below them.

Columns and labels:
IκBα = assay: Half-life of endogenous IκBα in Jurkat T cells; format: cell-based, human; conditions: 1 μmol/L 30 minutes before cycloheximide, PMA/Iono-stimulated Jurkat
Outline: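 Jurkat T cells given cycloheximide 10 μg/mL. 30 min later, left unstimulated or given PMA 5 nmol/L plus ionomycin 2 μmol/L. Parallel samples had epoxomicin 1 μmol/L 30 min before cycloheximide. Cells sampled at […]; two-step hypotonic NP-40/0.45 mol/L NaCl lysates. Infrared quantitative immunoblot; signal normalised to β-actin, expressed as % of t0; mean±SD of ≥3 experiments.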

importins α = assay: Competition of biotinylated peptides with native auto-inhibitory regions; format: binding, human; conditions: biotinylated peptide, Jurkat lysate, pull-down
Outline: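 Biotinylated peptides of importin α1, α3, α4, α5 and α7 auto-inhibitory regions, with biotinylated NLS and mutant NLS peptides, each added separately to whole-cell lysate of Jurkat T cells. Per pull-down protocol: 10 nmols peptide, lysate 1.5 mg/mL total protein, overnight. Complexes captured on streptavidin beads; importins detected by immunoblot.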

GST-tagged Imp α5 ΔIBB = GST-tagged Imp α5 ΔIBB (Homo sapiens, UniProt P52294); assay: Bio-Layer Interferometry; format: binding
GST-tagged Imp α5 ΔIBB, sequence (P52294 101-538 limits assumed, stated change not applied): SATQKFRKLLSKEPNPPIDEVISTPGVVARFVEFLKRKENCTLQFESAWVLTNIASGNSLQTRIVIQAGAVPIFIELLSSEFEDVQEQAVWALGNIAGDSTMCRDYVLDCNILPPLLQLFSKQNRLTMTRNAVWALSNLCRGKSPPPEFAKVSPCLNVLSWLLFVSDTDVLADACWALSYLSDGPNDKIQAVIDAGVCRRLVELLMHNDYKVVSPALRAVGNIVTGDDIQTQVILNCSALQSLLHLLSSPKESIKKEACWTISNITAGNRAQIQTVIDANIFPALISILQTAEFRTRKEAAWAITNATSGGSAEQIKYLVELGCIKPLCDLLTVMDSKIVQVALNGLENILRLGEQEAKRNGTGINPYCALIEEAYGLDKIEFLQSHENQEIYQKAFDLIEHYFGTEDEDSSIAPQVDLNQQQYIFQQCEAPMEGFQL
Outline: (§1)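 Human importin α1 or α5 lacking the importin-β-binding domain (aa 1-100), GST-tagged, expressed in E. coli BL21(DE3)-RIL as inclusion bodies. Refolded, GST-affinity purified and dialysed into pH 7.0 "intracellular" buffer. Biotinylated peptide (5 nmol/L) loaded on streptavidin biosensors, 10 min, 37°C. Protein at 50–200 nmol/L, 30°C, with GST alone as control. Association 15 min, dissociation 15 min; curves fitted 1:1 or 2:1; 3 independent experiments.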

GST-tagged Imp α1 ΔIBB = assay: Bio-Layer Interferometry; format: binding, human
Outline: as §1

Imp α1 [1] = assay: Importin binding; design: species or system human
Outline: (§2)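 Biotinylated peptides (N-terminal biotin, 5-Gly spacer), 10 nmols, incubated overnight with whole-cell lysates of unstimulated Jurkat, HeLa S3 or EA.hy926 cells (Jurkat at 1.5 mg/mL total protein). Captured on streptavidin beads; immunoblotted for importins α1, α3, α4, α5, α7, β1, with GAPDH as nonspecific control. Binding strength judged from pulled-down versus lysate amount, alongside GAPDH-normalised importin abundance per cell type.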

Imp α4 [2] = assay: Importin binding; design: species or system human; conditions: Jurkat T cell lysate compared to HeLa S3 and EA.hy926
Outline: as §2

Imp α7 = assay: Importin binding; design: species or system human; conditions: biotinylated peptide, whole cell lysates, SA-bead pull-down, immunoblot
Outline: as §2

Imp α3 = assay: Importin binding; design: species or system human; conditions: HeLa S3 lysate compared to other cell types
Outline: as §2

Imp α5 [3] = assay: Competition binding assay, Imp α5; design: species or system human; conditions: free N50 0-300 μmol/L, Jurkat lysate
Outline: (§3)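 Unlabelled N50 (0, 10, 30, 100, 300 μmol/L) incubated overnight at 4°C with unstimulated Jurkat lysate at 1.5, 0.3 or 0.05 mg/mL total protein. Unbound importins then pulled down with biotinylated N50 on streptavidin beads and quantified by immunoblot. Bead-bound signal without competitor set to 100%; percentage remaining per concentration, mean±SD of 3 independent experiments.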

Imp α4 [4] = assay: Competition binding assay, Imp α4; design: species or system human; conditions: free N50 0-300 μmol/L, Jurkat lysate 1.5 mg/mL
Outline: as §3

Imp α1 [5] = assay: Competition binding assay, Imp α1; design: species or system human; conditions: free N50 0-300 μmol/L, Jurkat lysate 1.5 mg/mL
Outline: as §3

Imp α5 [6] = assay: Importin binding; design: species or system human
Outline: as §2

Molecule: CC[C@H](C)[C@H](NC(=O)[C@H]([C@@H](C)CC)N(C)C(C)=O)C(=O)N[C@H](C(=O)N[C@@H](CC(C)C)C(=O)[C@@]1(C)CO1)[C@@H](C)O [epoxomicin]
effect on turnover of IκBα (IκBα): drastically slowed turnover

Molecule: IQLRKQKREQQLFKRRNVELI [AR7]
competition with native ARs of importins α (importins α): successfully competed with native ARs of all importins α, including its own

BLI response with Imp α5 (GST-tagged Imp α5 ΔIBB; biotinylated peptide immobilized, Imp α5 ΔIBB 200 nmol/L): at the background level | BLI response with Imp α1 (GST-tagged Imp α1 ΔIBB; biotinylated peptide immobilized, Imp α1 ΔIBB 200 nmol/L): at the background level
Molecule: VQRDEQKLMP [N50M]

Molecule: VQRKRQKLMP [N50]
relative strength of interaction with Imp α1 (Imp α1 [1]; EA.hy926 lysate compared to Jurkat T cells): weaker | relative strength of interaction with Imp α1 (Imp α1 [1]; HeLa S3 lysate compared to Jurkat T cells): weaker | binding to Imp α5, in words (GST-tagged Imp α5 ΔIBB; BLI): specific, high‐affinity binding; also recorded: preferential and specific binding | maximum response with Imp α5 relative to maximum response with Imp α1 (GST-tagged Imp α5 ΔIBB; BLI, normalized by subtracting GST): more than 20 fold | relative strength of interaction with Imp α4 (Imp α4 [2]): stronger | interaction with Imp α7 (Imp α7): inability to detect any interactions; also recorded: inaccessible to this peptide | relative strength of interaction with Imp α3 (Imp α3): stronger | competition with native ARs of importins α (importins α): successfully competes | inhibition of Imp α5 binding to immobilized N50, in words (Imp α5 [3]): tightly controlled by unlabeled peptide in all lysate total protein concentrations; also recorded: concentration dependent | inhibition of Imp α4 binding to immobilized N50, in words (Imp α4 [4]): slightly inhibited; also recorded: do not substantially inhibit binding | inhibition of Imp α1 binding to immobilized N50, in words (Imp α1 [5]): slightly inhibited; also recorded: do not substantially inhibit binding | relative strength of interaction with Imp α5 (Imp α5 [6]; all 3 cell types (Jurkat, HeLa S3, EA.hy926)): similarly strong in all 3 cell types | relative amount of Imp α5 bound to biotinylated N50 (Imp α5 [6]; compared with any of the other detected proteins): strikingly higher than any of the other detected proteins | binding to Imp α1, in words (GST-tagged Imp α1 ΔIBB; BLI): not Imp α1; also recorded: nonspecific; also recorded: low affinity
